Columns and labels:
[1] = tested on: SAOS-2 osteosarcoma cells; assay: IP-MS of PTHrP1–17 in SAOS-2 conditioned media with exogenous MMP-3; format: cell-based, human; conditions: SAOS-2+MMP-3 100 ng/ml; SAOS-2 alone = 0.004
[2] = tested on: PAIII rat prostate adenocarcinoma cells; assay: IP-MS of PTHrP1–17 in PAIII conditioned media with MMP inhibition; format: cell-based
[3] = tested on: PTH1R; conditions: PTH1R overexpressing CHO-K1 cells; cited from earlier work
[4] = tested on: PTH1R; conditions: PTH1R overexpressing CHO-K1 cells; cited from earlier work; remark: listed apart in the source
[5] = tested on: MSCs; assay: Migration of primary MSCs; format: cell-based, mouse; conditions: 10 nM in serum free media, 6 h / 5-h (methods), n = 3/group
[6] = molecular target: T1, PTH1R (Mus musculus, UniProt P41593); assay: Calcium flux in MC3T3 osteoblasts; format: cell-based; conditions: MC3T3, 10 nM, fluorescence in individual cells, n = 20/group
T1 sequence (P41593 27-591): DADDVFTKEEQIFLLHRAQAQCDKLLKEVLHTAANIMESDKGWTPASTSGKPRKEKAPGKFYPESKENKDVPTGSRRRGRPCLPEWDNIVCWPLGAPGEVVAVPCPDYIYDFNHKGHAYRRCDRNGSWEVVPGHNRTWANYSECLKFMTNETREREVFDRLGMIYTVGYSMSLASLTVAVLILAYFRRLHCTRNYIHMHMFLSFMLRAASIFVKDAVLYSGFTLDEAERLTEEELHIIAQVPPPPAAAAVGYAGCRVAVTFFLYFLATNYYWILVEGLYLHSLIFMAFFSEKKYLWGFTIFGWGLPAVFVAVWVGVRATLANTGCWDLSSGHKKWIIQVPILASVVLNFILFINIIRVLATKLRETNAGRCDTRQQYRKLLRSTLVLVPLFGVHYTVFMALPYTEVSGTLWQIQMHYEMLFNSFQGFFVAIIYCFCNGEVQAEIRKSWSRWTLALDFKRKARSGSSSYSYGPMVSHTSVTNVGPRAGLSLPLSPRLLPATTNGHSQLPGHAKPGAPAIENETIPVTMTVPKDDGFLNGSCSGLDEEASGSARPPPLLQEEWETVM
Method in brief: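 MC3T3 cells (1 × 10^5) were loaded with Fluo-4 Direct calcium reagent and imaged by time-lapse fluorescence microscopy before and after peptide addition (0 and 60 s frames shown). Fluorescence rise was quantified in individual cells, n = 20/group, from three fields of view per condition.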

[7] = tested on: CREB phosphorylation in MC3T3 osteoblasts; assay: CREB phosphorylation in MC3T3 osteoblasts; format: cell-based, mouse; conditions: MC3T3, 10 nM for 5 min in serum free media
Method in brief: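 Immunoblot of MC3T3 osteoblasts exposed to peptides for 5 min in serum-free media. Controls were serum-free (S0), 10% serum (S10) and a scrambled peptide. Cells were lysed in RIPA buffer (pH 8) and protein was measured by BCA. Blots were blocked in 5% BSA for 1 h, probed with primary antibody then HRP-conjugated secondary, with actin as loading control. Run in triplicate.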

[8] = tested on: SCID-Beige mice; assay: Murine model of ectopic bone formation; format: in vivo, mouse; conditions: 40 μg/kg/day s.c., 21 days
Method in brief: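 Gelfoam sponges loaded with 1 × 10^6 bone marrow MSCs from C57BL/6 mice were implanted s.c. into randomized 6-week-old male SCID-Beige mice, two implants per flank, n = 3/group. After 1-week recovery, peptides or vehicle were injected s.c. daily at 40 μg/kg/day for 21 days. Ossicles were excised for μCT and trichrome histology, with bone matrix quantified.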

[9] = tested on: calvariae of Rag2−/− neonates; assay: Neonatal calvaria ex vivo assay; parameters: species or system mouse; conditions: 10 nM, 14 days, n = 4/group
Method in brief: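 Calvariae were isolated from 4-day-old Rag2−/− neonates and kept in organ culture. They were exposed to peptides for 14 days, n = 4/group.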

[10] = molecular target: T1, PTH1R; assay: cAMP production in MC3T3 osteoblasts; format: cell-based; conditions: MC3T3, 10 nM for 15 min, n = 5/group
Method in brief: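 MC3T3 osteoblasts were plated at 2.5 × 10^4 cells/well and exposed to peptides for 15 min (range 1–100 tested), n = 5/group. cAMP was measured with the cAMP-Glo luminescent assay. The forskolin analogue NKH477 (15 min) served as positive control. Groups were compared by ANOVA with Tukey's test.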

[11] = tested on: RANKL; assay: RANKL expression in whole bone marrow co-cultures; format: cell-based, mouse; conditions: 10 nM for 48 h
[12] = molecular target: T1, PTH1R; assay: ERK phosphorylation in PTH1R knockdown MC3T3 cells; format: cell-based; conditions: shPTH1R MC3T3 versus control shRNA, 10 nM for 5 min
Method in brief: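 PTH1R knockdown MC3T3 clones were made by lentiviral transduction of a pool of three shRNAs, with scrambled-sequence shControl clones; clone D was used. Cells got peptides for 5 min and were lysed in RIPA. Phospho-ERK immunoblots were blocked in 5% BSA, detected with HRP secondary and normalised to actin loading control. Triplicate experiments.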

[13] = molecular target: MMP-3 (Homo sapiens, UniProt P08254); assay: MMP-3 processing of PTHrP; format: in vitro ADME; conditions: MALDI-TOF
Chain of MMP-3 (P08254 100-272 limits assumed): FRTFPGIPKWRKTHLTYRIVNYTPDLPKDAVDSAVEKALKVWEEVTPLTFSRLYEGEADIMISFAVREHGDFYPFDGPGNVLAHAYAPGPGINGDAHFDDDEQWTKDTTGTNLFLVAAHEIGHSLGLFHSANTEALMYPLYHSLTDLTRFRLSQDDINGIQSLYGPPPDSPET
Method in brief: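 Recombinant PTHrP1–86 (100 ng) was digested 1 h with active MMP-3 (100 ng) in 0.15 M NaCl, Tris pH 7.6 buffer. Products were resolved by SDS-PAGE with Coomassie staining and by immunoblot. N-terminal sequencing was done, and for MALDI-TOF peptides were C18-extracted and mixed with α-cyano-4-hydroxycinnamic acid matrix.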

[14] = tested on: osteoprotegerin (OPG); assay: OPG expression in whole bone marrow co-cultures; format: cell-based, mouse; conditions: 10 nM for 48 h
[15] = tested on: ERK phosphorylation in MC3T3 osteoblasts; assay: ERK phosphorylation in osteoblasts; format: cell-based, mouse; conditions: 10 nM, 5 min, serum free media, vs control or scrambled peptide
[16] = tested on: ERK phosphorylation in MSCs; assay: ERK phosphorylation in primary MSCs; format: cell-based, mouse; conditions: 10 nM, 5 min, vs control or scrambled peptide
[17] = tested on: osteoblasts; assay: Tumour necrosis factor-α-induced cell death of osteoblasts; format: cell-based
[18] = tested on: SCID-Beige mice; assay: In vivo calvarial injection assay; parameters: species or system mouse; conditions: 2 μg s.c. over the calvaria every 6 h for 3 days, n = 3/group
Method in brief: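 Randomized 4–6-week-old female SCID-Beige mice (n = 3/group) received 2 μg peptide s.c. over the calvaria every 6 h for 3 days. Calvariae were harvested 10 h after the last injection, fixed and scanned by high-resolution μCT. They were then decalcified (14% EDTA, pH 7.4, 3 days) and paraffin-embedded, and 5 μm sections were stained with H&E, trichrome and TRAcP. Bone-lining multinucleated TRAcP-positive osteoclasts were counted per μm bone.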

[19] = molecular target: T1, PTH1R; assay: Calcium flux in PTH1R knockdown MC3T3 cells; format: cell-based; conditions: shPTH1R versus shControl MC3T3, 10 nM
Method in brief: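 Stable shPTH1R MC3T3 clones came from lentiviral transduction of three pooled PTH1R shRNAs; shControl clones carried a scrambled sequence. Cells (1 × 10^5) were loaded with Fluo-4 Direct. Time-lapse microscopy followed fluorescence after peptide addition. Increases (RFU) were measured in single cells, n = 20/group, from three fields per condition. A second shPTH1R clone was also tested.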

[20] = tested on: MC3T3 cells; assay: Migration of MC3T3 osteoblasts; format: cell-based, mouse; conditions: MC3T3, 10 nM in serum free media, 6 h / 5-h (methods), n = 3/group
Method in brief: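 Modified Boyden chamber assay: after 24-h serum starvation, 5 × 10^5 MC3T3 cells were seeded in the upper chamber (n = 3/group). Migration toward peptide in serum-free media ran at 37 °C, 5 h per methods (6 h in legend). Serum-free and 1% serum media were negative and positive controls. Cells were counted per ×20 field in five micrographs per condition.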

[21] = bone marrow cultures, n = 3/group

## MMP-3: recombinant MMP-3 (Millipore, #444217) added to SAOS-2 cells
[1]
  ratio of endogenous PTHrP1–17 to PTHrP1–17 SIS (peak areas): 0.03

## CNC(=O)[C@H](Cc1c[nH]c2ccccc12)NC(=O)[C@@H](CC(=O)NO)CC(C)C [GM6001]
[2]; PAIII, GM6001 10 μM, serum free 24 h, IP-MS with SIS1–17
  reduction of the amount of PTHrP1–17 in conditioned media: 77%
[2]; PaIII+GM6001 10 μM, PaIII alone = 0.13
  ratio of endogenous PTHrP1–17 to PTHrP1–17 SIS (peak areas): 0.03

## PTHrP1–16: N-terminal PTHrP fragment of a recent study (ref 31) (AVSEHQLLHDKGKSIQ; UniProt P12272 37-52, looked up, fragment)
[3]
  cAMP production: does not result in cAMP production
[4]
  calcium flux: no effect on calcium flux

## PTHrP1–36: mature 36 amino acid form of parathyroid hormone-related protein (ProImmune)
[5]
  migration: significantly increased migration
[6]
  calcium flux: triggered increases in calcium flux
[7]
  CREB phosphorylation: only induced by PTHrP1–36
[8]; n = 3/group
  osteoid in trichrome stained ossicle sections: a significant amount of osteoid
[8]; compared to control
  trabecular bone volume of hind limbs: significantly more bone
[8]; intermittent, n = 3/group
  bone formation in ectopic ossicles, μCT: revealed bone formation
[9]
  bone formation in calvaria ex vivo: no evidence of bone formation
  degradation of calvaria ex vivo: significant degradation of the calvaria
[10]
  cAMP production: induced cAMP
[11]; [21]
  RANKL expression (real-time PCR): significantly enhanced RANKL expression
[11]; bone marrow cultures, real-time PCR
  ratio of average RANKL:OPG transcripts: 15.03
[11]; primary bone marrow cultures
  RANKL expression (RT-PCR): increased RANKL expression
[12]
  ability to induce ERK phosphorylation in PTH1R knockdown cells: abrogated
[13]; 0.15 M NaCl, 50 mM Tris pH 7.6
  further cleavage of PTHrP1–36 by MMP-3: further cleaved to distinct stable peptide products
[13]; kinetic analyses
  time in which MMP-3 generated the main PTHrP products: ≤ 1 h
[14]; [21]
  OPG expression (real-time PCR): suppressing OPG
[14]; primary bone marrow cultures
  OPG expression (RT-PCR): appeared to suppress the expression of osteoprotegerin (OPG)
[15]
  ERK phosphorylation: induced ERK phosphorylation within 5 min
[16]
  ERK phosphorylation: induced ERK phosphorylation within 5 min
[17]
  prevention of tumour necrosis factor-α-induced cell death: did not prevent
[18]
  bone resorption of calvaria: displayed areas of extensive bone resorption
[19]
  calcium flux in PTH1R knockdown cells: significantly reduced
[20]
  migration: significantly increased migration

Source: publication PMC7771297 (Oncogene, 2017)
